Measured values pooled from the literature.
Each line is one published result; the experiments were not run side by side.
Target: Mitogen-activated protein kinase 15 (MAPK15, Homo sapiens, UniProt Q8TD08)
Residues used in one study (Q8TD08 1-544): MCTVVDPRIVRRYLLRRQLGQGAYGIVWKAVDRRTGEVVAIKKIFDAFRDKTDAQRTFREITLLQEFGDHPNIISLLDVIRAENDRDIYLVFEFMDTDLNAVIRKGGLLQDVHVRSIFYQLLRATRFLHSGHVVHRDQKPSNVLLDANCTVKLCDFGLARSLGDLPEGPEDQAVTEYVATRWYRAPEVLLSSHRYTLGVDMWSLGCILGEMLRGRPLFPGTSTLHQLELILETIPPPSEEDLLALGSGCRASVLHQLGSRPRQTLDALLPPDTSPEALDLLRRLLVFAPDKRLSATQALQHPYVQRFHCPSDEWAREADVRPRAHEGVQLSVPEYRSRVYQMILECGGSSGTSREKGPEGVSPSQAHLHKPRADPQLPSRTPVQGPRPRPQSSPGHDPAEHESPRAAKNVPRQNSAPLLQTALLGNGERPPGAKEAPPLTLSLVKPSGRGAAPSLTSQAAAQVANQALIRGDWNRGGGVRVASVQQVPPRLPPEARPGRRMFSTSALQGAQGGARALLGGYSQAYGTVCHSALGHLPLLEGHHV

Oc1cccc(-c2nc(N3CCOCC3)c3oc4ncccc4c3n2)c1
remaining activity (enzyme activity, inhibitor; 10 µM): 87%

Nc1nc(Nc2ccc(S(N)(=O)=O)cc2)sc1C(=O)c1ccccc1[N+](=O)[O-]
inhibition (enzyme activity, inhibitor; 0.1 µM): 73 to 75%

O=C(Nc1cnn(-c2csc(C(=O)NC3COC3)c2)c1)Nc1ccccc1Cl
remaining activity (enzyme activity, inhibitor; 5 µM): 140%

Cn1cnc(Br)c1C1=CN(c2ncnc3[nH]cnc23)CCS1
inhibition (enzyme activity, inhibitor, radiometric; 2 µM): 80.2%

CC(C)(C)c1nc2c(s1)c1nc(N)ncc1c1ccc(NS(=O)(=O)c3c(F)cccc3F)c(F)c12
remaining activity (enzyme activity, inhibitor, radiometric; 1 µM): 81%

O=C(Nc1cnn(-c2csc(C(=O)NC3COC3)c2)c1)Nc1c(F)cccc1Cl
remaining activity (enzyme activity, inhibitor; 5 µM): 108%

CS(=O)(=O)c1cc(C2(NC(=O)c3cncc4c3cnn4-c3ccc(F)cc3)CC2)ccn1
remaining binding (cell-free assay, competition with immobilised ligand; 1 µM): 100%

Cn1c(=O)n(-c2ccc(C(C)(C)C#N)cc2)c2c3cc(-c4cnc5ccccc5c4)ccc3ncc21
remaining activity (enzyme activity, inhibitor; 10 µM): 94%

C[C@@]1(Cc2ccc(C#N)cc2)C(=O)N(c2cc(Cl)cc(Cl)c2)c2ncc(C(=O)NC3(c4nc(C5CCC5)no4)CC3)n21
remaining binding (cell-free assay, competition with immobilised ligand; 1 µM): 100%

CC(C)(C)C(=O)c1sc(NC2CCCCC2)nc1N
remaining activity (enzyme activity, inhibitor; 10 µM): 43%

Cc1nccc(COC(=O)N2C[C@@H]3[C@@H](CNC(=O)c4ccc5[nH]nnc5c4)[C@@H]3C2)n1
remaining binding (cell-free assay, competition with immobilised ligand; 1 µM): 100%

Nc1ncnc2occ(-c3ccc(NC(=O)Nc4cc(C(F)(F)F)ccc4F)cc3)c12
remaining signal (cell-free assay, inhibitor; 20 µM): 0.1%

FC(F)(F)Oc1cccc(-c2cnc3ccc(-c4ccncc4)nn23)c1
activity vs control (enzyme activity, inhibitor, radiometric; 5 µM): 17%

O=C(Nc1cccnn1)N1CCC(=Cc2cccc(Oc3ccc(C(F)(F)F)cn3)c2)CC1
remaining binding (cell-free assay, competition with immobilised ligand; 1 µM): 83%
